Experimental data from ChEMBL document CHEMBL4177542, “A New Combination of a Pleuromutilin Derivative and Doxycycline for Treatment of Multidrug-Resistant Acinetobacter baumannii” (J Med Chem, 2017).
≈ marks a conversion by molar mass, not a printed value.

Assays:
Acinetobacter baumannii [1] = test: Growth inhibition of multidrug-resistant Acinetobacter baumannii ATCC BAA 18002 after 48 hrs by resazurin dye based broth microdilution method; type: functional; details: ATCC BAA 18002, 48 h
Summary of the method: (§1)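 Broth microdilution in tryptic soy broth. Mid-log cultures (OD600 0.5) treated with serial dilutions from a DMSO stock (1 mg per 100 μL) for 48 h at 37 °C. Resazurin (stock 0.02%) then added for 1 h at 37 °C. MIC is the lowest concentration staying blue; MBC is blue retained over 4 h (99.9% kill), with CFU plating when needed.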

[2] = test system: Mycobacterium tuberculosis; test: Bactericidal activity against Mycobacterium tuberculosis H37Rv after 48 hrs by resazurin dye based microdilution method; type: functional; details: read-out: MBC99.9
Acinetobacter baumannii [3] = test: Synergistic bactericidal activity against Acinetobacter baumannii ATCC 19606 at 2:1 compound to doxycycline ratio after 48 hrs by resazurin dye based microdilution broth checkerboard method; type: functional; details: ATCC 19606 = CIP 70.34 = JCM 6841, 48 h, read-out: MBC99.9
Summary of the method: (§2)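 Checkerboard broth microdilution of drug pairs in tryptic soy broth on mid-log cultures (OD 0.5), 48 h at 37 °C. Growth read by resazurin (pink growth, blue no growth). MBC is blue retained over 4 h, CFU plating where needed. ΣFIC = C_A/MIC_A + C_B/MIC_B, taken at the growth/no-growth interface wells; ΣFIC <0.5 counts as synergy.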

Staphylococcus aureus [4] = test: Synergistic antibacterial activity against Staphylococcus aureus ATCC 25923 at 2:1 compound to doxycycline ratio after 48 hrs by resazurin dye based microdilution broth checkerboard method; type: functional; details: ATCC 25923, 48 h; summary of the method: as §2
Pseudomonas aeruginosa [5] = test: Synergistic bactericidal activity against Pseudomonas aeruginosa ATCC 27853 at 2:1 compound to doxycycline ratio after 48 hrs by resazurin dye based microdilution broth checkerboard method; type: functional; details: ATCC 27853, 48 h, read-out: MBC99.9; summary of the method: as §2
[6] = Efflux ratio of apparent permeability in human Caco2 cells; type: ADME, cell-based; details: Caco-2
Acinetobacter baumannii [7] = test: Growth inhibition of Acinetobacter baumannii ATCC 19606 after 48 hrs by resazurin dye based microdilution method; type: functional; details: ATCC 19606 = CIP 70.34 = JCM 6841, 48 h
Summary of the method: (§3)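 A. baumannii ATCC 19606 grown in tryptic soy broth, 37 °C with shaking, to mid-log (OD 0.5). Cultures treated with serial dilutions of inhibitor (DMSO stock 1 mg/100 μL), 48 h at 37 °C. Resazurin then added, 1 h at 37 °C with shaking. MIC is the lowest concentration staying blue; MBC is blue retained over 4 h, with CFU plating if needed (99.9% kill).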

Acinetobacter baumannii [8] = test: Synergistic antibacterial activity against Acinetobacter baumannii ATCC 19606 at 2:1 compound to doxycycline ratio after 48 hrs by resazurin dye based microdilution broth checkerboard method; type: functional; details: ATCC 19606 = CIP 70.34 = JCM 6841, 48 h; summary of the method: as §2
Klebsiella pneumoniae [9] = test: Synergistic bactericidal activity against Klebsiella pneumoniae ATCC 8047 at 60:1 compound to doxycycline ratio after 48 hrs by resazurin dye based microdilution broth checkerboard method; type: functional; details: ATCC 8047, 48 h, read-out: MBC99.9; summary of the method: as §2
Staphylococcus aureus [10] = test: Growth inhibition of Staphylococcus aureus ATCC 25923 after 48 hrs by resazurin dye based microdilution method; type: functional; details: ATCC 25923, 48 h; summary of the method: as §1
Vero = test: Cytotoxicity against African green monkey Vero cells after 72 hrs by MTT assay; type: cell-based, Chlorocebus sabaeus; details: Chlorocebus sabaeus, Vero, 72 h; read-out: IC50
Summary of the method: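 Vero (ATCC CCL-81) cells in Eagle's MEM with 10% FBS and penicillin-streptomycin, in 96-well plates. Serial dilutions from 0.78 to 200 μg/mL. Tunicamycin, colistin or tobramycin as controls on each plate. Viability by MTT, giving IC50.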

Acinetobacter baumannii [11] = test: Bactericidal activity against Acinetobacter baumannii ATCC 19606 after 48 hrs by resazurin dye based microdilution method; type: functional; details: ATCC 19606 = CIP 70.34 = JCM 6841, 48 h, read-out: MBC99.9; summary of the method: as §3
Acinetobacter baumannii [12] = test: Synergistic bactericidal activity against Acinetobacter baumannii ATCC 19606 at 35:1 compound to doxycycline ratio after 48 hrs by resazurin dye based microdilution broth checkerboard method; type: functional; details: ATCC 19606 = CIP 70.34 = JCM 6841, 48 h, read-out: MBC99.9; summary of the method: as §2
Klebsiella pneumoniae [13] = test: Synergistic antibacterial activity against Klebsiella pneumoniae ATCC 8047 at 60:1 compound to doxycycline ratio after 48 hrs by resazurin dye based microdilution broth checkerboard method; type: functional; details: ATCC 8047, 48 h; summary of the method: as §2
Acinetobacter baumannii [14] = test: Synergistic antibacterial activity against Acinetobacter baumannii ATCC 19606 infected in C57BL/6 mouse assessed as survival rate at compound to doxycycline ratio of 35:1 at 2 mg/kg, ip administered as single dose measured for 5 days (reference value: <20%); type: functional; details: ATCC 19606 = CIP 70.34 = JCM 6841, ip, 120 h
Summary of the method: (§4)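 C57BL/6 mice (n = 5 per group; 4 untreated controls) infected intraperitoneally with A. baumannii ATCC19606 grown at 37 °C and collected by centrifugation, at a dose giving 75% death. Single intraperitoneal dose (2 to 60 mg/kg) given 1 h after infection. Mice monitored for 5 days, with death as the end point; survival rate recorded.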

Acinetobacter baumannii [15] = test: Synergistic antibacterial activity against Acinetobacter baumannii ATCC 19606 infected in C57BL/6 mouse assessed as increase in survival rate at compound to doxycycline ratio of 35:1 administered ip as single dose measured for 5 days; type: functional; details: ATCC 19606 = CIP 70.34 = JCM 6841, ip, 120 h; summary of the method: as §4
Acinetobacter baumannii [16] = test: Synergistic antibacterial activity against Acinetobacter baumannii ATCC 19606 infected in C57BL/6 mouse assessed as survival rate at compound to doxycycline ratio of 35:1 at 4 mg/kg, ip administered as single dose measured for 5 days (reference value: <20%); type: functional; details: ATCC 19606 = CIP 70.34 = JCM 6841, ip, 120 h; summary of the method: as §4
Staphylococcus aureus [17] = test: Synergistic bactericidal activity against Staphylococcus aureus ATCC 25923 at 2:1 compound to doxycycline ratio after 48 hrs by resazurin dye based microdilution broth checkerboard method; type: functional; details: ATCC 25923, 48 h, read-out: MBC99.9; summary of the method: as §2
Escherichia coli = test: Synergistic bactericidal activity against Escherichia coli ATCC 10798 at 35:1 compound to doxycycline ratio after 48 hrs by resazurin dye based microdilution broth checkerboard method; type: functional; details: ATCC 10798, 48 h, read-out: MBC99.9; summary of the method: as §2
[18] = Solubility of the compound in water at 10 mg after 24 hrs by HPLC based shake flask method; type: physicochemical
Pseudomonas aeruginosa [19] = test: Synergistic antibacterial activity against Pseudomonas aeruginosa ATCC 27853 at 35:1 compound to doxycycline ratio after 48 hrs by resazurin dye based microdilution broth checkerboard method; type: functional; details: ATCC 27853, 48 h
Summary of the method: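 Microdilution broth checkerboard of the compound combined with doxycycline, using the resazurin broth method (48 h, 37 °C, blue = no growth). ΣFIC = C_A/MIC_A + C_B/MIC_B, taken at the growth–no growth interface wells; ΣFIC below 0.5 is scored as synergy. MBC for the fixed-ratio combinations read as the 4 h resazurin endpoint.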

Acinetobacter baumannii [20] = test: Synergistic antibacterial activity against Acinetobacter baumannii ATCC 19606 infected in C57BL/6 mouse assessed as survival rate at compound to doxycycline ratio of 35:1 at 60 mg/kg, ip administered as single dose measured for 5 days (reference value: <20%); type: functional; details: ATCC 19606 = CIP 70.34 = JCM 6841, ip, 120 h; summary of the method: as §4
Acinetobacter baumannii [21] = test: Potentiation of doxycycline-induced antimicrobial activity against Acinetobacter baumannii ATCC 19606 at 0.2 ug/ml in presence of 0.025 ug/ml doxycycline by microdilution broth checkerboard method; type: functional, ATCC 19606 = CIP 70.34 = JCM 6841
Summary of the method: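 A. baumannii ATCC 19606 in a broth microdilution checkerboard with doxycycline, 96 concentration combinations. ΣFIC = C_A/MIC_A + C_B/MIC_B, taken for wells at the growth/no-growth interface; ΣFIC <0.5 counts as synergy.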

## C=C[C@]1(C)C[C@@H](OC(=O)CSC(C)(C)CNC(=O)[C@H](N)C(C)C)[C@]2(C)[C@H](C)CC[C@]3(CC[C@@H](O)[C@H]32)[C@@H](C)[C@@H]1O
Acinetobacter baumannii [1]
  MIC: 6.25 µg/mL (≈ 11 µM)
[2]
  MBC: 6.25 µg/mL (≈ 11 µM)
Acinetobacter baumannii [3]
  MBC: 2 µg/mL
Staphylococcus aureus [4]
  MIC: 12.5 µg/mL
Pseudomonas aeruginosa [5]
  MBC: 12.5 µg/mL
[6]
  efflux ratio: 5
Acinetobacter baumannii [7]
  MIC: 1.75 µg/mL (≈ 3.09 µM)
Acinetobacter baumannii [8]
  MIC: 0.5 µg/mL
Klebsiella pneumoniae [9]
  MBC: 3.25 µg/mL
Staphylococcus aureus [10]
  MIC: 12.5 µg/mL (≈ 22.1 µM)
Vero
  IC50: 45.3 µg/mL (≈ 79.9 µM)
Acinetobacter baumannii [11]
  MBC: 3.13 to 6.25 µg/mL (≈ 5.52 to 11 µM)
Acinetobacter baumannii [12]
  MBC: 2 µg/mL
Klebsiella pneumoniae [13]
  MIC: 1.56 µg/mL
Acinetobacter baumannii [14]
  survival at 2 mg/kg: 60%
Acinetobacter baumannii [15]
  ED50: < 2 mg/kg
Acinetobacter baumannii [16]
  survival at 4 mg/kg: 100%
Staphylococcus aureus [17]
  MBC: 25 µg/mL
Escherichia coli
  MBC: 1.56 µg/mL
[18]
  solubility: Soluble
Pseudomonas aeruginosa [19]
  MIC: 12.5 µg/mL
Acinetobacter baumannii [20]
  survival at 60 mg/kg: 100%
Acinetobacter baumannii [21]
  fractional inhibitory concentration index (FICI): 0.16
